Assay outcomes deposited in PubChem by several laboratories.
STAT3 act = activators of IL-6 induced STAT3 signaling; U3A cells, IL-6 STAT3-luciferase reporter, luminescence; 100% = signal with IL-6 EC80 alone; AID 871; activation (% of control), % at 5.6 µM; 190,000 compounds, 0.91% hits;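 active means activation above the screen-wide mean of compound activation plus 3 SD, cut at about 130% in these data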;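 further: 0% = background luminescence of wells with medium and substrate only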
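Material: STAT3-luciferase reporter U3A cells; Probe or stimulus: IL-6 (33 ng/mL); Incubation: compound pre-incubation 1 h before IL-6, then 6 h stimulation at 37 °C; Technique: luminescence from STAT3-driven luciferase reporter; Evaluation: % activation versus median of IL-6-stimulated wells; Controls: IL-6-only high control.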
PPC-1+TRAIL kill = PPC-1 cancer cell killing with TRAIL present | PPC-1 cells + TRAIL, ATPLite viability luminescence | cell killing (% activity), % at 4 µM or 5 µM | 220,000 compounds, 0.41% hits;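 active means cell killing above 50% in the first pass at 4 µM, then a duplicate retest at 5 µM averaging 50% or more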;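 further: plate controls were cells with TRAIL plus DMSO for no effect and medium-only wells lacking cells for full effect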
C8 TRAIL sens = sensitizes caspase-8 expressing cells to TRAIL. 360,000 compounds, 1% hits. NB7+C8 cells + TRAIL, ATPlite viability luminescence. inhibition (viability loss, TRAIL sensitization), % at 10 µM;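 active means compounds causing at least 50% loss of cell viability in the single-dose screen, relative to plate controls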
STAT3 inh = STAT3 signaling inhibition. U3A cells, IL-6 STAT3-luciferase reporter, luminescence; host cell line lacks STAT1. inhibition, % at 5.5 µM. 190,000 compounds, 0.89% hits;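 active means inhibition above the mean inhibition across all screened compounds plus 3 SD, cut at about 44% in these data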;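 further: 0% = DMSO only wells and 100% = 100 µM nifuroxazide control wells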
STAT1 blocker = reduces IFN-gamma driven STAT1 reporter signal. inhibition, % at 5.5 µM. AID 920. 200,000 compounds, 0.35% hits. NIH 3T3 STAT1-luciferase reporter, luminescence;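 active means inhibition above a set limit, the mean inhibition across all tested compounds plus 3 SD, cut at about 34% in these data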;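 further: 0% = IFN-gamma with DMSO and 100% = IFN-gamma with 300 µM nifuroxazide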
Active calls of the source: *; · = not tested or not shown. Compounds with a hit are over-represented: about 1.8% of the library has one in this group of screens.

SMILES | STAT3 act | PPC-1+TRAIL kill | C8 TRAIL sens | STAT3 inh | STAT1 blocker
Cc1ccc(Oc2ccc(NC(=O)c3ccco3)cc2)cc1 | 101.6 | 20.8 | -7.2 | 4.7 | -18.4
Cc1cccc(N2CC(C(=O)NC3CCCCCC3)CC2=O)c1C (stereo not given) | · | · | -6.9 | · | ·
COc1cccc(Nc2nc(C(N)Cc3ccc(C(F)(F)F)cc3)cs2)n1 (stereo not given) | · | · | 36.3 | · | ·
CCN1C(=O)C(NC(C)=O)c2cc(Br)ccc21 (stereo not given) | 92.8 | 17.6 | -7.1 | 12.3 | 5.1
COc1ccc2nc(NC(=O)c3ccco3)sc2c1 | · | · | 66.8* | · | ·
C#Cc1ccc(NC(=O)C2(C)CCN2C(=O)CC(c2ccccc2)c2ccccc2)cc1 (stereo not given) | · | · | 93.1* | · | ·
CC(C)N=c1cc2n(-c3ccc(Cl)cc3)c3ccccc3nc-2cc1Nc1ccc(Cl)cc1 | · | · | 80.6* | · | ·
CC(C)CC(=O)Nc1nc2c(c(=O)[nH]1)CCCC2 | 104.7 | 19.1 | 61.5* | -4.1 | 8.5
Cc1cc(Cl)n2ncc(-c3ccccc3)c2n1 | · | 21.8 | 91.0* | · | ·
COc1ccc(Cc2nc3ccc(C(=O)NCCc4ccncc4)cc3o2)cc1OC | · | · | 6.8 | · | ·
CCCCC[C@@H](C)N1C[C@@H](COCc2ccccc2)Oc2cc(N3CCC[C@@H]3COC)ccc2S1(=O)=O | · | · | 3.2 | · | ·
Cc1ccc(-c2nnc(-c3ccccc3Br)o2)cc1 | · | · | 58.4* | · | ·
COc1ccc(N2C(=O)[C@@H]3[C@H](C2=O)[C@H](C(C)=O)N2c4ccccc4C=C[C@@H]32)cc1 | · | 3.4 | 0.8 | · | ·
C/C(=N\Nc1ccc(S(=O)(=O)Nc2ccccc2)cc1[N+](=O)[O-])c1ccncc1 | 100.2 | 4.7 | · | 7.6 | -5.4
CN1CCN(c2ccc(NC(=O)N3CCc4ccccc43)cc2)CC1 | · | · | 61.2* | · | ·
CN(CC1CCCO1)S(=O)(=O)c1ccc(C(=O)Nc2ccc3c(c2)OCO3)cc1 (stereo not given) | 96.3 | 3.8 | 5.4 | 8.0 | 8.5
N#CC(C#N)=C1SC(=Nc2ccccc2)C(=Nc2ccccc2)N1c1ccccc1 | · | · | 91.6* | · | ·
N/C(=N\OC(=O)c1ccc2c(c1)OCO2)c1ccc(Cl)cc1 | 112.6 | 31.2 | 29.3 | -10.6 | -59.0
O=C(CN1C(=O)c2ccccc2S1(=O)=O)c1ccccc1F | · | · | 46.3* | · | ·
O=C(N/N=C/c1cc([N+](=O)[O-])ccc1O)c1ccc2c(c1)OCCO2 | 99.7 | 35.5 | 52.0* | -4.0 | -3.8
O=C(Nc1cccc(S(=O)(=O)N2CCCC2)c1)[C@@H]1O[C@H](CO)[C@@H](O)[C@H]1O | · | · | -8.8 | · | ·
COc1ccc(-c2cc3ccccc3c(=O)o2)cc1 | · | · | 52.7* | · | ·
COc1ccc(C(=O)c2sc(Nc3ccccc3)c(C(=O)Nc3ccc(OC)c(OC)c3)c2N)cc1 | 81.4 | -1.9 | -10.9 | 22.6 | 6.5
COc1ccc(Cc2nc3ccc(C(=O)N(C)CCc4cnn(C)c4)cc3o2)cc1OC | · | · | 3.5 | · | ·
COCCn1nnnc1C(c1ccc(OC)c(OC)c1)N1CCN(c2nc3ccccc3s2)CC1 (stereo not given) | 105.2 | 71.4* | -13.0 | 1.6 | -3.4
SMILES | STAT3 act | PPC-1+TRAIL kill | C8 TRAIL sens | STAT3 inh | STAT1 blocker
Brc1ccccc1-c1nnc(SCc2nc3ccccc3s2)o1 | 142.9* | 18.1 | 13.2 | -49.9 | -40.1
COc1ccc(-c2coc3c(C(=O)NCc4ccc(OC)c(OC)c4)cccc23)c(C)c1 | · | · | 8.4 | · | ·
Nc1ccccc1C(=O)N=Nc1[nH]c(N)c2ccccc12 | 90.5 | 42.1 | 51.1* | 14.0 | -12.7
Cc1cc(NC(=O)CCC(=O)N(CCC(C)C)C(C(=O)NCC2CCCO2)c2ccccc2C)no1 (stereo not given) | · | · | -10.8 | · | ·
Cn1c(-c2ccccc2)cc2onc(-c3ccccc3)c2c1=O | · | · | 80.8* | · | ·
O=c1oc(-c2ccc(Cl)cc2[N+](=O)[O-])nc2ccccc12 | · | · | -6.6 | · | ·
c1ccc2c(c1)COc1c3cc4c(cc3nn1-2)OCO4 | · | · | 58.7* | · | ·
Cc1ccc(NC(=O)CSc2ccc(-c3ccc4c(c3)OCO4)nn2)cc1F | 103.7 | 29.4 | 55.0* | -1.1 | 3.4
C[C@H](CO)N1C[C@H](C)[C@@H](CN(C)C(=O)Nc2ccccc2)Oc2ccc(NC(=O)Cn3cnnn3)cc2C1=O | · | · | -9.6 | · | ·
Cc1nc(-c2cccc(NC(=O)c3ccc(-n4nccc4C)cc3)c2)cs1 | · | · | 59.9* | · | ·
O=C(Nc1cccc(Cl)c1)Nc1ccccc1C(=O)O | · | 21.3 | 22.3 | · | ·
Cn1cnc([N+](=O)[O-])c1Sc1nc(N)nc2c1ncn2C1CC(O)C(CO)O1 (stereo not given) | · | · | 71.8* | · | ·
COc1ccc(-c2nc3ccccn3c2Cl)cc1 | · | · | 71.5* | · | ·
C=CC(C)(O)CCCC(C)CCCC(C)CCCC(C)C (stereo not given) | · | · | -0.1 | · | ·
COc1ccc(N(Cc2ccccc2)C(=O)CSc2nnc(Cn3nnc4ccccc43)o2)cc1 | 94.9 | 17.9 | -1.1 | 7.7 | 6.4
CC(C)SCC(=O)Nc1ncc2c(n1)-c1ccccc1CC2 | 78.3 | 9.2 | -2.8 | 28.3 | -1.3
COc1ccccc1N/C=C/c1onc(C)c1[N+](=O)[O-] | 26.0 | 33.0 | 47.4 | 87.1* | 76.0*
COc1ccc(CN(C)C(=O)CNC(=O)c2sc3ccccc3c2Cl)c(OC)c1 | · | · | 4.3 | · | ·
Cc1c(CN2CCc3c([nH]c4ccccc34)C2C2CCCCC2)cnn1C (stereo not given) | 126.2 | 11.2 | -3.9 | -25.2 | 5.5
Cc1nn(-c2ccccc2)c(Cl)c1C(=O)NCC1CCCO1 (stereo not given) | · | · | 5.0 | · | ·
N#Cc1ccccc1NC(=O)C1SC(=Nc2ccccc2)C(C(=O)Nc2ccc(Cl)cc2)=C1N (stereo not given) | 58.4 | 2.3 | 19.4 | 54.5* | 55.3*
O=C(Nc1cccc(O)c1)c1cc(-c2ccccc2Cl)on1 | · | · | 70.2* | · | ·
Cn1c(Nc2ccccc2)nc2ccccc21 | · | · | 13.7 | · | ·
CCc1ccc2nc(NC(=O)Cn3cnc4ccccc4c3=O)sc2c1 | 104.0 | 33.3 | 7.1 | -2.2 | -12.9
COC(=O)CCCC[C@@H]1O[C@H](CCc2ccccc2)Cc2[nH]c(=S)[nH]c(=O)c21 | · | · | -8.2 | · | ·
SMILES | STAT3 act | PPC-1+TRAIL kill | C8 TRAIL sens | STAT3 inh | STAT1 blocker
O=C(CCl)Nc1ccccc1Sc1ccccc1 | 95.8 | 12.5 | 83.1* | 2.2 | 4.0
N#Cc1c(-c2ccc(Br)cc2)cc(-c2cccnc2)nc1N | 107.0 | 21.1 | 7.8 | -3.1 | 0.3
CCCCCN(C(=O)CSc1n[nH]c(-c2ccc(C)cc2)n1)c1c(N)n(CCCC)c(=O)[nH]c1=O | · | · | 54.7* | · | ·
CC(=O)Nc1nc2ccccc2n1Cc1ccccc1C | 133.6* | 13.2 | 16.8 | -34.3 | -26.5
CC(=O)Nc1ccc2c(c1)Cc1c(F)cccc1-2 | · | · | -10.8 | · | ·
CCOc1ccccc1NC(=O)C1CCCN1S(=O)(=O)c1ccc2c(c1)C(C)(C)C(=O)N2C (stereo not given) | · | · | -2.3 | · | ·
COc1ccc(C(=O)Nc2ccccc2C(=O)Nc2ccncc2)cc1 | · | · | 65.0* | · | ·
O=C(N/N=C/c1cccc(O)c1)c1ccc2c(c1)OCCO2 | · | · | 88.9* | · | ·
COc1cc(/C=N/N=C2/C(=O)Nc3ccccc32)ccc1O | 110.0 | 21.5 | 74.2* | -13.4 | 4.8
CC(=O)c1c(C)[nH]c(C(=O)Nc2ccccn2)c1C | · | · | 51.2* | · | ·
CC1=C(C(=O)N2CCCCCC2)CC(CC(=O)NC(c2ccccc2)c2ccccc2)C(=O)N1Cc1ccccc1 (stereo not given) | · | · | 0.4 | · | ·
N#C[C@H]1[C@H](c2ccccc2)[C@](C#N)(C(=O)c2ccccc2)[C@@H]2C=Cc3ccccc3N21 | 133.2* | -12.8 | · | -30.6 | 16.8
